Key:
Mus musculus [1] = assay: Inhibition of Mouse Active Arthus reaction following 150 mg/Kg i.p.; 41-60% inhibition.; type: functional; details: Mus musculus, ip
Cavia porcellus [2] = assay: Tested in delayed hypersensitivity skin reaction (DHSR) after subcutaneous administration, activity reported as percent inhibition of erythema/induration of lesion; 4/12; type: functional
Summary of the method: (§1)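 Male Hartley guinea pigs were sensitized with Mycobacterium tuberculosis in Freund's incomplete adjuvant, injected into each hind footpad and subcutaneously at the neck. After 3 weeks, 1.2 μg PPD was given intradermally. Compound in sesame oil was given sc, 3 animals per group, 30 min before and 5 h after PPD; screening dose 50 mg/kg.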

Cavia porcellus [3] = assay: Tested in delayed hypersensitivity skin reaction (DHSR) after subcutaneous administration, activity reported as percent inhibition of erythema/induration of lesion; 4/0; type: functional; summary of the method: as §1
Mus musculus [4] = assay: The compound was evaluated for the mouse active Arthus (MAA) reaction activity expressed as inhibitory dose after oral administration; type: functional; details: read-out: ID50 (the source's name)
Summary of the method: (§2)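 CD-1 mice were sensitized ip with a 1:1 Freund's complete adjuvant emulsion containing BSA in saline, 5 weeks before challenge. Compound was suspended in 1% Na CMC in pyrogen-free saline and given as one ip or oral dose 1 h before skin challenge with BSA. Screening doses were 150 mg/kg ip and 300 mg/kg po, with some at 75 or 50 mg/kg ip. Lesions were excised 3.5 h after challenge and weighed against controls.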

Mus musculus [5] = assay: Mouse active Arthus (MAA) reaction activity was determined for an ip dose of 150 mg/kg in mouse; type: functional; details: route intraperitoneal
[6] = Acute toxicity as LD50 value was determined in mice administered orally; type: organism-based; details: mouse, in vivo, po
[7] = Therapeutic ratio was determined for intraperitoneal administration; type: ADME; details: ip; read-out: TR
[8] = Therapeutic ratio was determined for peroral administration; details: po; read-out: TR
Mus musculus [9] = assay: Inhibition of Mouse active Arthus (MAA) reaction activity was determined for peroral dose of 300 mg/kg in mouse; 41-60%; type: functional; details: route oral
[10] = Acute toxicity as LD50 value was determined in mice administered intraperitoneally; type: organism-based; details: mouse, in vivo, ip
Mus musculus [11] = assay: The compound was evaluated for the mouse active Arthus (MAA) reaction activity expressed as inhibitory dose after ip administration; type: functional; details: read-out: ID50 (the source's name); summary of the method: as §2
Cavia porcellus [12] = assay: Tested in delayed hypersensitivity skin reaction (DHSR) after subcutaneous administration, activity reported as percent inhibition of erythema/induration of lesion; 24/41; type: functional; summary of the method: as §1
Mus musculus [13] = species: Mus musculus; assay: Mouse active Arthus (MAA) reaction activity was determined for peroral dose of 300 mg in mouse; 21-30%; type: functional
Mus musculus [14] = assay: The compound was evaluated for the mouse active Arthus (MAA) reaction activity for an ip dose of 150 mg/kg in mouse; type: functional; details: route intraperitoneal; summary of the method: as §2
Cavia porcellus [15] = assay: The compound was evaluated for the delayed hypersensitivity skin reaction (DHSR) activity after subcutaneous administration; 0/0
Mus musculus [16] = assay: Mouse active Arthus (MAA) reaction activity was determined for an ip dose of 150 mg/kg in mouse; 31-40%; type: functional; details: route intraperitoneal
Cavia porcellus [17] = assay: Tested in delayed hypersensitivity skin reaction (DHSR) after subcutaneous administration, activity reported as percent inhibition of erythema/induration of lesion; 1/20; type: functional
Cavia porcellus [18] = assay: Tested in delayed hypersensitivity skin reaction (DHSR) after subcutaneous administration, activity reported as percent inhibition of erythema/induration of lesion; 15/0; type: functional
Cavia porcellus [19] = assay: Tested in delayed hypersensitivity skin reaction (DHSR) after subcutaneous administration, activity reported as percent inhibition of erythema/induration of lesion; 9/32; type: functional; summary of the method: as §1
Mus musculus [20] = assay: The compound was evaluated for the mouse active Arthus (MAA) reaction activity for an ip screening dose of 50 mg/kg; type: functional; details: route intraperitoneal; summary of the method: as §2
Cavia porcellus [21] = assay: Tested in delayed hypersensitivity skin reaction (DHSR) after subcutaneous administration, activity reported as percent inhibition of erythema/induration of lesion; 10/8; type: functional
Mus musculus [22] = assay: The compound was evaluated for the mouse active Arthus (MAA) reaction activity for an ip screening dose of 75 mg/kg in mouse; 31-40%; type: functional; details: route intraperitoneal; summary of the method: as §2
Mus musculus [23] = assay: Inhibition of Mouse active Arthus (MAA) reaction activity was determined for an ip dose of 150 mg/kg in mouse; 21-30%; type: functional; details: route intraperitoneal
Cavia porcellus [24] = assay: Tested in delayed hypersensitivity skin reaction (DHSR) after subcutaneous administration, activity reported as percent inhibition of erythema/induration of lesion; 4/6; type: functional; summary of the method: as §1
Cavia porcellus [25] = assay: Tested in delayed hypersensitivity skin reaction (DHSR) after subcutaneous administration, activity reported as percent inhibition of erythema/induration of lesion; 14/42; type: functional
Mus musculus [26] = species: Mus musculus; assay: The compound was evaluated for the mouse active Arthus (MAA) reaction activity expressed as inhibitory dose.; type: functional; details: read-out: ID50 (the source's name); summary of the method: as §2
Cavia porcellus [27] = assay: Tested in delayed hypersensitivity skin reaction (DHSR) after subcutaneous administration, activity reported as percent inhibition of erythema/induration of lesion; 5/18; type: functional; summary of the method: as §1
Mus musculus [28] = assay: Carrageenan-induced edema was determined value for oral administration; type: functional; details: read-out: ID50 (the source's name)
Summary of the method: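 Adult male Sprague-Dawley (CD) rats, 160–200 g. Single dose in 1% CMC given 2 h before footpad injection of 0.05 mL 1% carrageenin in pyrogen-free saline. Paws removed and weighed at 3 h, with the contralateral paw as control. ID50 is the dose giving 50% edema inhibition.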

CCCN1N=C2/C(=C/c3ccc(OC)cc3)C[S+]([O-])CC2C1c1ccc(OC)cc1 (single isomer, unassigned; isomer A)
inhibition in vivo at 150 mg/kg (Mus musculus [1]): 41%
Activity (Cavia porcellus [2]): 4

CCCn1nc(-c2ccc(Cl)cc2)c2c1/C(=C/c1ccc(Cl)cc1)CSC2
inhibition in vivo at 150 mg/kg (Mus musculus [1]): 41%

CN1N=C2/C(=C/c3cccc(C(F)(F)F)c3)CS(=O)(=O)CC2C1c1cccc(C(F)(F)F)c1 (stereo not given)
inhibition in vivo at 150 mg/kg (Mus musculus [1]): 41%
Activity (Cavia porcellus [3]): 4

Cc1ccccc1/C=C1\CSCC2C1=NN(CCCN1CCN(C)CC1)C2c1ccccc1C.O=C(O)/C=C\C(=O)O (stereo not given)
ED50 (Mus musculus [4]): 225 mg/kg
inhibition in vivo at 150 mg/kg (Mus musculus [5]): > 60%
LD50 [6]: > 1200 mg/kg
selectivity ratio [7]: 5.7
selectivity ratio [8]: > 5.3
inhibition in vivo at 300 mg/kg (Mus musculus [9]): 41%
LD50 [10]: 170 mg/kg
ED50 (Mus musculus [11]): 30 mg/kg
Activity (Cavia porcellus [12]): 24

CCCN1N=C2/C(=C/c3ccccc3)C[S+]([O-])CC2C1c1ccccc1 (single isomer, unassigned; isomer B)
inhibition in vivo at 150 mg/kg (Mus musculus [1]): 41%

O=C(c1ccccc1)N1N=C2/C(=C/c3ccccc3)CS(=O)(=O)CC2C1c1ccccc1 (stereo not given)
Inhibition (Mus musculus [13]): 21%
inhibition in vivo at 150 mg/kg (Mus musculus [5]): > 60%

CN1CCN(CCCN2N=C3/C(=C/c4ccc([S+](C)[O-])cc4)COCC3C2c2ccc([S+](C)[O-])cc2)CC1.O=C(O)/C=C\C(=O)O (stereo not given)
inhibition in vivo at 150 mg/kg (Mus musculus [14]): < 20%
Activity (Cavia porcellus [15]): 0

O=C(c1ccc(Cl)cc1)N1N=C2/C(=C/c3ccccc3)CS(=O)(=O)CC2C1c1ccccc1 (stereo not given)
inhibition in vivo at 150 mg/kg (Mus musculus [16]): 31%
Activity (Cavia porcellus [17]): 1

CC(C)(C)c1ccc(/C=C2\CS(=O)(=O)CC3C2=NN(CC2CC2)C3c2ccc(C(C)(C)C)cc2)cc1 (stereo not given)
Activity (Cavia porcellus [18]): 15

CN1CCN(CCCN2N=C3/C(=C/c4ccccc4)COCC3C2c2ccccc2)CC1.O=C(O)/C=C\C(=O)O (stereo not given)
Activity (Cavia porcellus [19]): 9
inhibition in vivo at 50 mg/kg (Mus musculus [20]): > 60%

COc1ccc(/C=C2\CS(=O)(=O)CC3C2=NN(CCCN2CCN(C)CC2)C3c2ccc(OC)cc2)cc1 (stereo not given)
Activity (Cavia porcellus [21]): 10
inhibition in vivo at 75 mg/kg (Mus musculus [22]): 31%

OCCN1N=C2/C(=C/c3ccccc3)CSCC2C1c1ccccc1 (stereo not given)
inhibition in vivo at 150 mg/kg (Mus musculus [23]): 21%
Activity (Cavia porcellus [24]): 4

Cc1ccccc1/C=C1\CS(=O)(=O)CC2C1=NN(CCCN1CCN(C)CC1)C2c1ccccc1C.O=C(O)/C=C\C(=O)O (stereo not given)
Activity (Cavia porcellus [25]): 14
inhibition in vivo at 150 mg/kg (Mus musculus [5]): > 60%
selectivity ratio [7]: < 3.5
ED50 (Mus musculus [26]): < 37.5 mg/kg
LD50 [10]: 130 mg/kg

CCCN1N=C2/C(=C/c3ccccc3)CN(C)CC2C1c1ccccc1 (stereo not given)
inhibition in vivo at 150 mg/kg (Mus musculus [1]): 41%
Activity (Cavia porcellus [27]): 5

COc1cc2c(c(OC)c1OC)-c1ccc(OC)c(=O)cc1[C@@H](NC(C)=O)CC2 [COLCHICINE]
LD50 [6]: 13.5 mg/kg
selectivity ratio [7]: 1.5
selectivity ratio [8]: 1
LD50 [10]: 3.5 mg/kg
ED50 (Mus musculus [28]): 13.2 mg/kg

— ChEMBL document CHEMBL1122142, “Synthesis and antiinflammatory activity of hexahydrothiopyrano[4,3-c]pyrazoles and related analogues” (J Med Chem, 1982)
